Source: ChEMBL document CHEMBL4020708, “Studies of CDK 8/19 inhibitors: Discovery of novel and selective CDK8/19 dual inhibitors and elimination of their CYP3A4 time-dependent inhibition potential” (Bioorg Med Chem, 2017)
Values after ≈ are worked out from the molar mass of the structure shown. Active and inactive are the calls of the source. The calls are words filed in the database; no cut-off is given here.

Experiments:
[1] = biological target: T1, Cyclin-dependent kinase 8 (Homo sapiens, UniProt P49336); assay: Inhibition of CDK8 in human SW480 cells assessed as reduction in STAT1 phosphorylation at Ser727 residues up to 30 nM after 1 day by Western blot method; format: cell-based
T1 sequence (P49336 whole entry): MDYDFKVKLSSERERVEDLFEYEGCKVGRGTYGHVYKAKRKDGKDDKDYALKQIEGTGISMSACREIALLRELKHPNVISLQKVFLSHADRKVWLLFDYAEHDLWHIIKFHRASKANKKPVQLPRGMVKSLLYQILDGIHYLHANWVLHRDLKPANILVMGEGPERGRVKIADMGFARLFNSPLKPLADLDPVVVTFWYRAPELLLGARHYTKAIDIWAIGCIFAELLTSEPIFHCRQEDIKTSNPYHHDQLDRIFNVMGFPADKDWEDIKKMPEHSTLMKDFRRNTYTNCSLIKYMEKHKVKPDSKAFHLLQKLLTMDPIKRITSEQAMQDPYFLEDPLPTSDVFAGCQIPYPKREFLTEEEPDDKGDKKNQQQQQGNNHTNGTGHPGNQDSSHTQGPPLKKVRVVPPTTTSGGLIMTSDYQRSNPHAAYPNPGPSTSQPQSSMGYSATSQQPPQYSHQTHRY
Summary of the method: (§1)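 Cell pellets were lysed in 62.5 mM Tris-Cl (pH 7.5), 1% SDS and 5% glycerol, then boiled at 95 °C for 5 min. 5 ug total protein was run on SDS-polyacrylamide gels, transferred and probed for total STAT1 and phospho-STAT1 Ser727. Detection used HRP-conjugated secondary antibodies and ECL plus chemiluminescence.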

CDK8/Cyclin C = CDK8/Cyclin C (Homo sapiens, UniProt P49336); assay: Inhibition of kinase tracer 236 binding to full length N terminal GST-tagged human CDK8 (1 to 464 end residues) /CycC ( 1 to 283 end residues) expressed in baculovirus expression system after 60 min by TR-FRET assay
Sequence of CDK8/Cyclin C (P49336 whole entry): as above
Sequence of CDK8/Cyclin C (P24863 whole entry, further chain): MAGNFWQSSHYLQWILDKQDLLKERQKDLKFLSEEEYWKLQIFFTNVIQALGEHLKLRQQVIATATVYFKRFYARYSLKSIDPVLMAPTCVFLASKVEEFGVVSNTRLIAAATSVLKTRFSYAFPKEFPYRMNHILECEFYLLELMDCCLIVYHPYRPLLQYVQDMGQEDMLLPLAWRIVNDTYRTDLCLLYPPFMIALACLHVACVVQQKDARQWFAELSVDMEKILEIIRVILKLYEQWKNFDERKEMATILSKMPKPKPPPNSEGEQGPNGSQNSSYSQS
Summary of the method: (§2)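 TR-FRET ligand displacement using 20 nM GST-CDK8/CycC or GST-CDK19/CycC, 20 nM Kinase Tracer 236 and Tb-anti-GST antibody. Buffer 25 mM HEPES, 10 mM MgCl₂, 2 mM DTT, 0.01% Tween-20. Incubated 60 min at rt.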

[2] = biological target: T1, Cyclin-dependent kinase 8; assay: Inhibition of CDK8 in human SW480 cells assessed as reduction in IFN-gamma induced STAT1 phosphorylation at Ser727 residues preincubated for 2 hrs followed by IFN-gamma addition measured after 1 hr by In-cell western assay; format: cell-based
Summary of the method: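 SW480 cells kept in L-15 with 10% FBS at 37 °C and plated at 6000 cells/well overnight. Compound applied 2 h, then 10 ng/mL IFN-γ for 1 h. Cells fixed, permeabilized and blocked, then probed overnight at 4 °C with anti-pSTAT1 Ser727. IRDye 800CW secondary plus DRAQ5 for DNA, Odyssey imaging.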

CYP3A4 = CYP3A4 (Homo sapiens, UniProt P08684); assay: Time-dependent inhibition of CYP3A4 in human liver microsomes assessed as reduction in testosterone to 6beta-hydroxytestosterone conversion by measuring remaining activity at 30 uM preincubated for 60 mins followed by testosterone addition measured after 20 mins in presence of NADPH by UPLC analysis relative to control; format: ADME; conditions: probe testosterone (6beta-hydroxylation), read-out: Activity
Sequence of CYP3A4 (P08684 whole entry): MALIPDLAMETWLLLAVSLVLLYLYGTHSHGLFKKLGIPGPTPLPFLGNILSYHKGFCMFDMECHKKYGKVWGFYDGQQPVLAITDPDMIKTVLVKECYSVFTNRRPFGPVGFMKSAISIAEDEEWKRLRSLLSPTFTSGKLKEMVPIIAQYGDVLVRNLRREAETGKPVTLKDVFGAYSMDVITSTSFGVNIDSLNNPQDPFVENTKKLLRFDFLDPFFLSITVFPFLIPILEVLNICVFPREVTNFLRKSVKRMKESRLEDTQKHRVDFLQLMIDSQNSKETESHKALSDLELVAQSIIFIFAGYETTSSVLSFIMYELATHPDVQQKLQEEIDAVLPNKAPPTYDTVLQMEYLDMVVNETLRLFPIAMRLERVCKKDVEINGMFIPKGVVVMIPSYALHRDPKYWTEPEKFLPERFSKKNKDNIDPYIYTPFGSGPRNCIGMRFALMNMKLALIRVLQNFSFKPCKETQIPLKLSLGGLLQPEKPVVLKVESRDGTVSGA
Summary of the method: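 Compound at 30 μM preincubated with human liver microsomes in phosphate buffer pH 7.4 at 37 °C for 0 or 60 min with an NADPH-generating system. Testosterone then added for 20 min, and 6β-hydroxytestosterone measured by UPLC. Activity expressed as % of DMSO control; % remaining taken after 60 min preincubation.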

[3] = Cmax in mouse at 1 mg/kg, po administered as cassette dose measured up to 8 hrs by LC/MS/MS analysis; format: ADME, organism-based; parameters: dose 1 mg/kg, route oral; conditions: in vivo
Summary of the method: (§3)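 Cassette dosing to non-fasted mice, 1 mg/kg po (0–8 h). Plasma obtained from blood by centrifugation, deproteinized with acetonitrile, centrifuged, and the supernatant analysed by LC/MS/MS.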

[4] = AUC (0 to 8 hrs) in mouse at 1 mg/kg, po administered as cassette dose by LC/MS/MS analysis; format: ADME, organism-based; parameters: time < 8 hr, dose 1 mg/kg, route oral; conditions: in vivo; summary of the method: as §3
[5] = MRT in mouse at 1 mg/kg, po administered as cassette dose measured up to 8 hrs by LC/MS/MS analysis; format: ADME, organism-based; conditions: in vivo; summary of the method: as §3
[6] = Oral bioavailability in mouse at 1 mg/kg administered as cassette dose measured up to 8 hrs by LC/MS/MS analysis; format: ADME, organism-based; conditions: in vivo
Summary of the method: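 Bioavailability from mouse cassette dosing, 0.1 mg/kg iv and 1 mg/kg po, non-fasted animals. Plasma was deproteinized with acetonitrile and compound quantified by LC/MS/MS.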

Liver [7] = assay: Intrinsic clearance in human liver microsomes at 1 umol/L after 15 to 30 mins in presence of NADPH by LC/MS/MS analysis; format: ADME, microsome; conditions: 1 µM
Summary of the method: (§4)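 Human or mouse liver microsomes at 0.2 mg/mL protein in 50 mmol/L phosphate buffer pH 7.4 with 1 μmol/L compound. Reaction started with an NADPH-generating system and stopped at 15 and 30 min with acetonitrile. LC/MS/MS readout. Intrinsic clearance taken as initial metabolic velocity (slope of concentration-time) divided by compound concentration.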

Liver [8] = assay: Intrinsic clearance in mouse liver microsomes at 1 umol/L after 15 to 30 mins in presence of NADPH by LC/MS/MS analysis; format: ADME, microsome; conditions: 1 µM; summary of the method: as §4
[9] = Solubility of the compound at pH 6.8; format: physicochemical; conditions: buffer
Summary of the method: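 Compound added from DMSO solution to JP 2nd disintegration fluid (pH 6.8) and incubated. Precipitate removed by filtration, and filtrate concentration measured by plate reader or HPLC.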

RPMI-8226 [10] = assay: Antiproliferative activity against human RPMI8226 cells after 168 hrs by Celltiter-Glo luminescent assay; format: functional; conditions: RPMI-8226, 168 h
Summary of the method: (§5)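 Cells seeded at 5×10^2 per well. Compound added 24 h later at an appropriate concentration and incubated 168 h. Viability read by CellTiter-Glo luminescence after 20 min. Nuclear count by CyQuant Direct fluorescence after 1 h.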

EOL1 = assay: Antiproliferative activity against human EOL-1 cells after 168 hrs by Celltiter-Glo luminescent assay; format: functional; conditions: EOL1, 168 h; summary of the method: as §5
RPMI-8226 [11] = assay: Antitumor activity against human RPMI8226 cells xenografted in C.B17/Icr-scid/scid Jcl mouse assessed as tumor growth at 15 mg/kg, po bid after 2 weeks relative to control; format: functional
Summary of the method: (§6)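 Female C.B17/Icr-scid/scid Jcl mice, five weeks old, implanted sc in one flank with 1×10^7 RPMI-8226 cells in HBSS:Matrigel 1:1. When tumors reached about 80–140 mm³, dosed po b.i.d. at 15 or 30 mg/kg for 14 days. Caliper volume (0.5×length×width²) and body weight measured twice weekly. Tumor growth expressed as T/C vs vehicle. Mean ± se.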

RPMI-8226 [12] = assay: Antitumor activity against human RPMI8226 cells xenografted in C.B17/Icr-scid/scid Jcl mouse assessed as tumor growth at 30 mg/kg, po bid after 2 weeks relative to control; format: functional; summary of the method: as §6
Mus musculus [13] = assay: Toxicity in C.B17/Icr-scid/scid Jcl mouse xenografted with human RPMI8226 cells assessed as change in body weight at 15 mg/kg, po bid after 2 weeks; format: organism-based; conditions: in vivo, 336 h; summary of the method: as §6
Mus musculus [14] = assay: Toxicity in C.B17/Icr-scid/scid Jcl mouse xenografted with human RPMI8226 cells assessed as change in body weight at 30 mg/kg, po bid after 2 weeks relative to control; format: organism-based; conditions: in vivo, 336 h; summary of the method: as §6
Mus musculus [15] = assay: In vivo inhibition of STAT1 phosphorylation at Ser727 residues in C.B17/Icr-scid/scid Jcl mouse xenografted with human RPMI8226 cells at 15 to 30 mg/kg, po bid treated for 2 weeks measured over 2 to 8 hrs post dose by Western blot analysis; format: functional, organism-based
Summary of the method: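 Xenografted mice dosed po b.i.d. at 15 or 30 mg/kg for 2 weeks, sampled 2 h and 8 h post-dose on the final day. Samples lysed in Tris-SDS-glycerol buffer and boiled 95 °C for 5 min. 5 ug protein run on SDS-PAGE and blotted for STAT1 and phospho-STAT1 Ser727. HRP secondary with ECL detection.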

[16] = biological target: T1, Cyclin-dependent kinase 8; assay: Inhibition of CDK8 in human EOL1 cells assessed as reduction in STAT1 phosphorylation at Ser727 residues up to 30 nM after 1 day by Western blot method; format: cell-based; summary of the method: as §1
[17] = biological target: T1, Cyclin-dependent kinase 8; assay: Inhibition of CDK8 in human RPMI8226 cells assessed as reduction in STAT1 phosphorylation at Ser727 residues up to 30 nM after 1 day by Western blot method; format: cell-based; summary of the method: as §1
[18] = biological target: Cyclin-C/Cyclin-dependent kinase 19 (Homo sapiens, UniProt Q9BWU1); assay: Inhibition of kinase tracer 236 binding to GST-tagged CDK19/CycC (unknown origin) after 60 min by TR-FRET assay; format: protein-complex assay; summary of the method: as §2
Sequence of Cyclin-C/Cyclin-dependent kinase 19 (Q9BWU1 whole entry): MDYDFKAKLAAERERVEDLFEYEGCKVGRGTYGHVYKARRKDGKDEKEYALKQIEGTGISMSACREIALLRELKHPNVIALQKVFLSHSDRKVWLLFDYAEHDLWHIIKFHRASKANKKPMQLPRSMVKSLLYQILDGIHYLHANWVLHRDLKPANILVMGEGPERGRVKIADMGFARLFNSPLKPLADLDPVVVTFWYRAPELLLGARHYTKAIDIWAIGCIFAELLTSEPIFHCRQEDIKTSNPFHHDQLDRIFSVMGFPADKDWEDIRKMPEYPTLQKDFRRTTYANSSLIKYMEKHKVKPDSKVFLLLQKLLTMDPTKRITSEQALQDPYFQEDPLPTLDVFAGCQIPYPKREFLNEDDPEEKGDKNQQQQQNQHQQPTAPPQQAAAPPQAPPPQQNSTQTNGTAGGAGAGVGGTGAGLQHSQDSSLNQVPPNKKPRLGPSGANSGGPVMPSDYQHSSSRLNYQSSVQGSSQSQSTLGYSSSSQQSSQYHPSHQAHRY
Sequence of Cyclin-C/Cyclin-dependent kinase 19 (P24863 whole entry, further chain): as the sequence (P24863 whole entry, further chain) above

[19] = Total clearance in mouse at 1 mg/kg, po administered as cassette dose measured up to 8 hrs by LC/MS/MS analysis; format: ADME, organism-based; conditions: in vivo
Plasma [20] = assay: Drug metabolism in mouse plasma assessed as formation of (E)-3-(4-(1H-pyrazol-4-yl)pyridin-3-yl)-N-(4-(morpholinomethyl)phenyl)acrylamide at 1 mg/kg, po administered as cassette dose measured up to 8 hrs by LC/MS/MS analysis; format: ADME, organism-based; conditions: in vivo; summary of the method: as §3
Plasma [21] = assay: Drug metabolism in mouse plasma assessed as formation of (E)-4-(1-methyl-1H-pyrazol-4-yl)-3-(3-(4-(morpholinomethyl)phenylamino)-3-oxoprop-1-enyl)pyridine 1-oxide at 1 mg/kg, po administered as cassette dose measured up to 8 hrs by LC/MS/MS analysis; format: ADME, organism-based; conditions: in vivo; summary of the method: as §3
Plasma [22] = assay: Drug metabolism in mouse plasma assessed as formation of (E)-3-(4-(1-methyl-1H-pyrazol-4-yl)pyridin-3-yl)-N-(4-((3-oxomorpholino)methyl)phenyl)acrylamide at 1 mg/kg, po administered as cassette dose measured up to 8 hrs by LC/MS/MS analysis; format: ADME, organism-based; conditions: in vivo; summary of the method: as §3
Plasma [23] = assay: Drug metabolism in mouse plasma assessed as formation of (E)-N-(4-((2-hydroxyethylamino)methyl)phenyl)-3-(4-(1-methyl-1H-pyrazol-4-yl)pyridin-3-yl)acrylamide at 1 mg/kg, po administered as cassette dose measured up to 8 hrs by LC/MS/MS analysis; format: ADME, organism-based; conditions: in vivo; summary of the method: as §3

IC50 (CDK8/Cyclin C) [nM]	EC50 [2] [nM]	activity at 20 min, 30 µM (CYP3A4) [%]	Cmax [3] [ng/mL]	AUC(0-t) at 8 h [4] [ng·h/mL]	MRT [5] [h]	bioavailability [6] [%]	microsomal intrinsic clearance (Liver [7]) [µL/min/mg]	intrinsic clearance (Liver [8]) [µL/min/mg]	solubility [9] [µg/mL]	SMILES	also measured
2.5	8.4	99	321	370	1.6	22.5	15	97	30 (≈ 68.9 µM)	O=C(/C=C/c1cnccc1-c1cnn(C2CC2)c1)Nc1ccc(CN2CC(F)(F)C2)cc1	inhibition [1]: Active; GI50 (RPMI-8226 [10]): 21 nM; GI50 (EOL1): 6.5 nM; T/C (RPMI-8226 [11]): 29%; T/C (RPMI-8226 [12]): -2%; Activity (Mus musculus [13]): Non-Toxic; Activity (Mus musculus [14]): 12%; inhibition (Mus musculus [15]): Active; inhibition [16]: Active; inhibition [17]: Active
6.5	13	81	47.5	76.9	1.5	21.9	22	77	68 (≈ 169 µM)	Cn1cc(-c2ccncc2/C=C/C(=O)Nc2ccc(CN3CCOCC3)cc2)cn1	IC50 [18]: 15 nM; CL/F [19]: 49.5 mL/min/kg; Drug metabolism (Plasma [20]): Metabolite_Detected; Drug metabolism (Plasma [21]): Metabolite_Detected; Drug metabolism (Plasma [22]): Metabolite_Detected; Drug metabolism (Plasma [23]): Metabolite_Detected
